Laboratory results published in ChEMBL document CHEMBL1148642, “(2S,3S)-3-Amino-4-(3,3-difluoropyrrolidin-1-yl)-N,N-dimethyl-4-oxo-2-(4-[1,2,4]triazolo[1,5-a]-pyridin-6-ylphenyl)butanamide: a selective alpha-amino amide dipeptidyl peptidase IV inhibitor for the treatment of type 2 diabetes” (J Med Chem, 2006).

What was measured:
Rattus norvegicus = experiment: AUC in rat at 2 mg/kg, po normalized to 1 mg/kg; type: ADME, organism-based, Plasma; settings: in vivo
Prolyl endopeptidase FAP = target: T1, Prolyl endopeptidase FAP (Homo sapiens, UniProt Q12884); experiment: Inhibition of FAP
T1 sequence (Q12884 whole entry): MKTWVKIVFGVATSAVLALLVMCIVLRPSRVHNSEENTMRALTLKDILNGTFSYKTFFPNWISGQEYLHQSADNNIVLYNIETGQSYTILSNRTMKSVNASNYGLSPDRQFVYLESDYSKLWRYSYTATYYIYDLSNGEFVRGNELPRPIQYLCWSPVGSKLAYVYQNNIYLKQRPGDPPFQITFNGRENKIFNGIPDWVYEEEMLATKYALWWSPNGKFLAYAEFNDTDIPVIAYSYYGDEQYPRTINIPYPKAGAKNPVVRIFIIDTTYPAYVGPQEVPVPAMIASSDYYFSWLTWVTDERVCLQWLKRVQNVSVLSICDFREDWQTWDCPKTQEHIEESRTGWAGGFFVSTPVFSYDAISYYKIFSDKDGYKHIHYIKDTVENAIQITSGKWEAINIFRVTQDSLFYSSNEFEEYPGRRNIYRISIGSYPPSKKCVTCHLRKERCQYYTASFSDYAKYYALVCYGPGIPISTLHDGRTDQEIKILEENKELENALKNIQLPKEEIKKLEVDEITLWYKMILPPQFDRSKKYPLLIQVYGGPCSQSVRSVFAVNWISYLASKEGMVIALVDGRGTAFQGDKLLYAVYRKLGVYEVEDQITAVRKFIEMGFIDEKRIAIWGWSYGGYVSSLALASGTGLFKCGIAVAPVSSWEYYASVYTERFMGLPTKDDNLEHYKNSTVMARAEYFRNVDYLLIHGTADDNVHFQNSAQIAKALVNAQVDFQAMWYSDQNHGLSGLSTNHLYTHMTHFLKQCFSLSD

Xaa-Pro dipeptidase = target: T2, Xaa-Pro dipeptidase (Homo sapiens, UniProt P12955); experiment: Inhibition of prolidase
T2 sequence (P12955 whole entry): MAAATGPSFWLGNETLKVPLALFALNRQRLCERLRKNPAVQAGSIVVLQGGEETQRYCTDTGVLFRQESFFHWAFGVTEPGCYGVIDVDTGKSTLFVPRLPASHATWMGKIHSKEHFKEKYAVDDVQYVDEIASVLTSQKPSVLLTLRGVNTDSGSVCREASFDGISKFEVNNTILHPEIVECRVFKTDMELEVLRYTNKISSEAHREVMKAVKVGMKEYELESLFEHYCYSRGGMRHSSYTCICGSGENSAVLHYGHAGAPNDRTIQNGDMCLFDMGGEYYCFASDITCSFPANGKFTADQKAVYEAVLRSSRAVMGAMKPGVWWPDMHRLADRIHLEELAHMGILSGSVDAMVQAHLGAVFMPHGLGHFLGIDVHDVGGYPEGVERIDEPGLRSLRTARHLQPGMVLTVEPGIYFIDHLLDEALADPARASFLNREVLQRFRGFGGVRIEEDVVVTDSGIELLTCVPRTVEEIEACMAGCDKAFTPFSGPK

Dipeptidyl peptidase 2 = Dipeptidyl peptidase 2 (Homo sapiens, UniProt Q9UHL4); experiment: Inhibition of QPP
[1] = Plasma clearance in rat at 1 mg/kg, iv or 2 mg/kg, po; type: ADME, organism-based
Dipeptidyl peptidase 8 = Dipeptidyl peptidase 8 (Homo sapiens, UniProt Q6V1X1); experiment: Inhibition of DPP8
[2] = Bioavailability in rat at 1 mg/kg, iv and 2 mg/kg, po; type: ADME, organism-based; settings: in vivo
Dipeptidyl peptidase 9 = Dipeptidyl peptidase 9 (Homo sapiens, UniProt Q86TI2); experiment: Inhibition of DPP9
[3] = Cmax in rat at 2 mg/kg, po; type: ADME, organism-based; set-up: dose 2 mg/kg, route oral; settings: in vivo
[4] = Half life in rat at 1 mg/kg, iv or 2 mg/kg, po; type: ADME, organism-based; settings: in vivo
Dipeptidyl peptidase 4 [5] = target: T3, Dipeptidyl peptidase 4 (Homo sapiens, UniProt P27487); experiment: Inhibition of DPP4
Xaa-Pro aminopeptidase 1 = Xaa-Pro aminopeptidase 1 (Homo sapiens, UniProt Q9NQW7); experiment: Inhibition of aminopeptidase P
Dipeptidyl peptidase 4 [6] = target: T3, Dipeptidyl peptidase 4; experiment: Inhibition of DPP4 in presence of 50% human serum
[7] = Half life in dog at 1 mg/kg, iv or 2 mg/kg, po; type: ADME, organism-based, Canis lupus familiaris; settings: in vivo
[8] = target: Voltage-dependent L-type calcium channel subunit alpha-1S (Oryctolagus cuniculus, UniProt P07293); experiment: Inhibition of rabbit skeletal muscle L-type calcium channel
How it was run: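 Rabbit skeletal muscle membranes (40-70 µg) with [3H]-diltiazem (20 nM final) in 50 mM Tris pH 7.4. Serially diluted compound added; incubated 60 min at room temperature with shaking. Filtered through PEI-soaked filters, washed three times with ice-cold buffer, then counted. Nonspecific binding in 20 µM unlabeled diltiazem; total binding with DMSO only.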

Canis familiaris = experiment: AUC in dog at 2 mg/kg, po normalized to 1 mg/kg; type: ADME, organism-based, Canis lupus familiaris, Plasma; settings: in vivo
[9] = target: Sodium channel protein type 5 subunit alpha (Homo sapiens, UniProt Q14524); experiment: Inhibition of human cardiac sodium channel
How it was run: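 Membranes from HEK293 cells stably expressing human cardiac Na+ channel hNav1.5 (40-80 µg), with [3H]-BPBTS (1 nM final), in 20 mM Tris-HCl pH 7.4 with 0.01 mg/mL bacitracin. Incubated 16 h at room temperature with shaking, then filtered and scintillation counted. Nonspecific binding was taken with 5 µM unlabeled ligand; total binding with DMSO only.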

[10] = Plasma clearance in dog at 1 mg/kg, iv or 2 mg/kg, po; type: ADME, organism-based, Canis lupus familiaris
[11] = Bioavailability in dog at 1 mg/kg, iv and 2 mg/kg, po; type: ADME, organism-based, Canis lupus familiaris; settings: in vivo
[12] = Cmax in dog at 2 mg/kg, po; type: ADME, organism-based, Canis lupus familiaris; set-up: dose 2 mg/kg, route oral; settings: in vivo
[13] = target: Voltage-gated inwardly rectifying potassium channel KCNH2 (Homo sapiens, UniProt Q12809); experiment: Inhibition of hERG; type: toxicity

Sequence of Xaa-Pro aminopeptidase 1 (Q9NQW7 whole entry): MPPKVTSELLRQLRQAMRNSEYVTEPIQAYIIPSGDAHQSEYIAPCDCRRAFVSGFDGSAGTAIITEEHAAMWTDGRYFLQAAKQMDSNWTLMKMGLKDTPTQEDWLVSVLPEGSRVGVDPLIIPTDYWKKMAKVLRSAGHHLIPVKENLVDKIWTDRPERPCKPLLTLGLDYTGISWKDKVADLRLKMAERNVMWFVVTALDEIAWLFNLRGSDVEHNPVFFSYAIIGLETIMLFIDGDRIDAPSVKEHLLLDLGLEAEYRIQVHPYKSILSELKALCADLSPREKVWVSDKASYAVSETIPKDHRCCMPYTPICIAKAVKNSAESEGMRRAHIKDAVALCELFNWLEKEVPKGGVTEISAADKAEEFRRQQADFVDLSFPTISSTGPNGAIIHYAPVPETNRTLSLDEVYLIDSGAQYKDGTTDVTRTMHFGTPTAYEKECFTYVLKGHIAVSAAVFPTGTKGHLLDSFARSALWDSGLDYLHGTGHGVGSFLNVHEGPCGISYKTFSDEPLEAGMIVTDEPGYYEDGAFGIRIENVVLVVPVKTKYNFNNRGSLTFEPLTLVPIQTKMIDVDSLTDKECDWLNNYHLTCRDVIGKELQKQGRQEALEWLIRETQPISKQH
T3 sequence (P27487 whole entry): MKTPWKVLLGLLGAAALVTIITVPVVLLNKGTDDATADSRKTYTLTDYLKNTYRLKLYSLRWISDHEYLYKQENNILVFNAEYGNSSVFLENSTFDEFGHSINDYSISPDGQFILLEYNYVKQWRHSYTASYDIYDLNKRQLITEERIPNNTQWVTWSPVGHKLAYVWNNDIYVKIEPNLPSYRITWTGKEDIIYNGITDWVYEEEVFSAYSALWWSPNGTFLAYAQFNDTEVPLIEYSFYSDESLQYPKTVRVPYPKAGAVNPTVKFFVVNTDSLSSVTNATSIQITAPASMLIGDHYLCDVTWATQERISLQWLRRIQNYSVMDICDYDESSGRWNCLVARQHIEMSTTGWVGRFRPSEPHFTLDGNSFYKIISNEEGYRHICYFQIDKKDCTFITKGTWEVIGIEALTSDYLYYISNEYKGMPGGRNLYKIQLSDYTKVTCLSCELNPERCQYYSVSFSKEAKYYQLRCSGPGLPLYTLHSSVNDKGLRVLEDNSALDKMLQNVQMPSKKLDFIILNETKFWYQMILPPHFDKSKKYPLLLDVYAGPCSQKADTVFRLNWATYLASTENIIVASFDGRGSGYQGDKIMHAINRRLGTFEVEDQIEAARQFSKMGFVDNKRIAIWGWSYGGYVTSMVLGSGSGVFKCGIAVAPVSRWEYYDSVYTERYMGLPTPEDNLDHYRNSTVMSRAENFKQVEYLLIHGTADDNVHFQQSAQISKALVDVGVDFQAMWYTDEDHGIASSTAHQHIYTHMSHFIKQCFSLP
Sequence of Dipeptidyl peptidase 8 (Q6V1X1 whole entry): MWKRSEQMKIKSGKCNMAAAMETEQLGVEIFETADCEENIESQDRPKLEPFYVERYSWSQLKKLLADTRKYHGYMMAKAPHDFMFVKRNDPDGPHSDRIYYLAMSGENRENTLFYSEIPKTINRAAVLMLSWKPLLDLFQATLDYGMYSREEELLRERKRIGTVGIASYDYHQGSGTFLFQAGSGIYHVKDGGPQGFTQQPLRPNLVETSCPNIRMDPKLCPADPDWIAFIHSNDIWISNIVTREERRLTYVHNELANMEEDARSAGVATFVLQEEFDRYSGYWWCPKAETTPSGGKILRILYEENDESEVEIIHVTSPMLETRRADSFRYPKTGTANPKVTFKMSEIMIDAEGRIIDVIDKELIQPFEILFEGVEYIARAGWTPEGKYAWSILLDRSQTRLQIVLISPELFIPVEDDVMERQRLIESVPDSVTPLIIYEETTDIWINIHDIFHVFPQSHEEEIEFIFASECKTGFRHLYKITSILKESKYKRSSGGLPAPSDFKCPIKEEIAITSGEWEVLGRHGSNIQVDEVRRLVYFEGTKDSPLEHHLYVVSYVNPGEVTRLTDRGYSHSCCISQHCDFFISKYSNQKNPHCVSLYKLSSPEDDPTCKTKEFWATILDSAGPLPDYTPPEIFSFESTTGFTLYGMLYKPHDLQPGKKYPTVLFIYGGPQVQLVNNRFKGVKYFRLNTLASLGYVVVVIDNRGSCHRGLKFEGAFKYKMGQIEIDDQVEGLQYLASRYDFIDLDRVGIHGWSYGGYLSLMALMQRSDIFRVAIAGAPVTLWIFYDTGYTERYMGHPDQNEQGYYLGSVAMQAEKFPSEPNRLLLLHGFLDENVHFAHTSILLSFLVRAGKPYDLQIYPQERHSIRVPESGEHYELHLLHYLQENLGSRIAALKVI
Sequence of Dipeptidyl peptidase 9 (Q86TI2 whole entry): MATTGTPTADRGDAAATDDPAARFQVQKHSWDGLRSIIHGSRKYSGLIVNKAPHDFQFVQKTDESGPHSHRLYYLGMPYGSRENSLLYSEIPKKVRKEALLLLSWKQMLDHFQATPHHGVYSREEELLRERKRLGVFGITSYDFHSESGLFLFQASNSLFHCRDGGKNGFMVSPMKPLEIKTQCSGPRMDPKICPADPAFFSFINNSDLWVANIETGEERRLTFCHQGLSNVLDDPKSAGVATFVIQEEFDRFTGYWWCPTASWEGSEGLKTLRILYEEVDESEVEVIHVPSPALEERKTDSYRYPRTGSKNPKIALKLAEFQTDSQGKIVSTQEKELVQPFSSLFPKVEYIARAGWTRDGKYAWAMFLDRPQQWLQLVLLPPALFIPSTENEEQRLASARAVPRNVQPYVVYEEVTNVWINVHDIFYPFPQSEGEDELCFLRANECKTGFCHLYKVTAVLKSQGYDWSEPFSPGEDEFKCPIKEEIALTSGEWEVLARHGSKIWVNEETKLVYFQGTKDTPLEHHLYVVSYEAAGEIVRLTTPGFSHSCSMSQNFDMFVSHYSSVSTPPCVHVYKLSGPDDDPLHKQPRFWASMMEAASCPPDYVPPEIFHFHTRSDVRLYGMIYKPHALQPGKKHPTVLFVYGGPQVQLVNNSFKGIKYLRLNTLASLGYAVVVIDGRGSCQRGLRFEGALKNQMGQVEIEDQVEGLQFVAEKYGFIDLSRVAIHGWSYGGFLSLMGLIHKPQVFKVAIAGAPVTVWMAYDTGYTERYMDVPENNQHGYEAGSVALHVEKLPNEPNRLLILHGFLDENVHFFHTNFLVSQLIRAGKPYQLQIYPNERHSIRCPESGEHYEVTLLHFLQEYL
Sequence of Voltage-dependent L-type calcium channel subunit alpha-1S (P07293 whole entry): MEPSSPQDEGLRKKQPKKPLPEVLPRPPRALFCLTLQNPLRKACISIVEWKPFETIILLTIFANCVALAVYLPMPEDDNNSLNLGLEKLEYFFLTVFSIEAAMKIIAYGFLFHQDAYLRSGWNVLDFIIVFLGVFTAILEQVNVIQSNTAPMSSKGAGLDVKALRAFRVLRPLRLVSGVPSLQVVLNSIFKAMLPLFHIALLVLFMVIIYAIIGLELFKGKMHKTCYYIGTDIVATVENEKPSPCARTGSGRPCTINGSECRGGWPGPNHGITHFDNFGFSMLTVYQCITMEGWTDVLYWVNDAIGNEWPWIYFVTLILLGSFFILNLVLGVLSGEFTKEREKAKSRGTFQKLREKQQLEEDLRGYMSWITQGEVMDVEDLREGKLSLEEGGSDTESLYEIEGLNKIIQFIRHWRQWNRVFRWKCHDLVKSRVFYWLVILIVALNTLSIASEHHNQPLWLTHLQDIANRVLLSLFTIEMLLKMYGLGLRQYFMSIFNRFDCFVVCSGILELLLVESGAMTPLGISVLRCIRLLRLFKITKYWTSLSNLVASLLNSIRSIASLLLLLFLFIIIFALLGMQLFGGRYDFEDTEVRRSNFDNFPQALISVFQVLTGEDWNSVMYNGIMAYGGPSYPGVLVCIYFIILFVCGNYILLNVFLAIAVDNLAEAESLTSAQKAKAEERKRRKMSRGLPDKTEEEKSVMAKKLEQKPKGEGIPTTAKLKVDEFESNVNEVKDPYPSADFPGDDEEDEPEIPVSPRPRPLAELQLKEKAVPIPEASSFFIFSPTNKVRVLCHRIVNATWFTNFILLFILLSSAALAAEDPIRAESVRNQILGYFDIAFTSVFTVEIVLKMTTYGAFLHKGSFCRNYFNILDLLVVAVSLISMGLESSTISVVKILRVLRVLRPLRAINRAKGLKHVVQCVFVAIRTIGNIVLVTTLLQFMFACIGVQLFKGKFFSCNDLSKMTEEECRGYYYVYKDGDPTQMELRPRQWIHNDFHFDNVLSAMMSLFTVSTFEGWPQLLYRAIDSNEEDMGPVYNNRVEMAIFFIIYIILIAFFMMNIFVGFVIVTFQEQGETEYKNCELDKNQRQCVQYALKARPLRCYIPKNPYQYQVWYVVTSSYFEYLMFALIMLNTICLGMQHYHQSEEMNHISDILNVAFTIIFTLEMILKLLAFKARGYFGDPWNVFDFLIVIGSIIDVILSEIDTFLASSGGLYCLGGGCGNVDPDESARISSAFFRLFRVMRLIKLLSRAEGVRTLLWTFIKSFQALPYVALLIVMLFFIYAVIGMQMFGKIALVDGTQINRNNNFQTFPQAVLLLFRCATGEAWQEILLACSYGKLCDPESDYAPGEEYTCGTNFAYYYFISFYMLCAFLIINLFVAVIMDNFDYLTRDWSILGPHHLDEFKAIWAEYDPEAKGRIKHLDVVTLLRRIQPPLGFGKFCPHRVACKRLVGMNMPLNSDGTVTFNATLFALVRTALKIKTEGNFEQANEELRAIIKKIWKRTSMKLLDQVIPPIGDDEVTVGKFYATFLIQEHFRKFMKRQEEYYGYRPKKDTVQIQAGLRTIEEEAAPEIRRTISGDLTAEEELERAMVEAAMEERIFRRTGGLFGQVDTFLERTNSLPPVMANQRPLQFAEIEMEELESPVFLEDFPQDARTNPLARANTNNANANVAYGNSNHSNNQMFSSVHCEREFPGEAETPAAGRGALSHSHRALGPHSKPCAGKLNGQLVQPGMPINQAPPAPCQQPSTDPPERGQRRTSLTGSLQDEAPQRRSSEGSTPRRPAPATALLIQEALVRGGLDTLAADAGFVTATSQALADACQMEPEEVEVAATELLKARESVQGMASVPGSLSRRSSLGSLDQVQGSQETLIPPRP

Row | AUC (Rattus norvegicus) | IC50 (Prolyl endopeptidase FAP) | IC50 (Xaa-Pro dipeptidase) | IC50 (Dipeptidyl peptidase 2) | clearance [1] | IC50 (Dipeptidyl peptidase 8) | bioavailability [2] | IC50 (Dipeptidyl peptidase 9) | Cmax [3] | half-life [4] | IC50 (Dipeptidyl peptidase 4 [5]) | IC50 (Xaa-Pro aminopeptidase 1) | IC50 (Dipeptidyl peptidase 4 [6]) | half-life [7] | AUC (Canis familiaris) | clearance [10] | Cmax [12] | Structure (SMILES) | other results
1 | 24 µM·h | > 40 µM | > 40 µM | 18 µM | 1.4 mL/min/kg | > 100 µM | 79% | > 100 µM | 8.9 µM | 2.7 h | 0.0075 µM | > 40 µM | 0.057 µM | 3.1 h | 38 µM·h | 1 mL/min/kg | 22 µM | CN(C)C(=O)[C@@H](c1ccc(-c2ccn3nccc3n2)cc1)[C@H](N)C(=O)N1CCC(F)(F)C1.O=C(O)C(F)(F)F | IC50 [8]: 15 µM; IC50 [9]: 60 µM; bioavailability [11]: 100%
2 | 5.6 µM·h | > 40 µM | > 40 µM | 63 µM | 3.3 mL/min/kg | > 100 µM | 46% | > 100 µM | 3.9 µM | 4.3 h | 0.008 µM | > 40 µM | 0.053 µM | – | – | – | – | CN(C)C(=O)[C@@H](c1ccc(-c2ccn3nccc3n2)cc1)[C@H](N)C(=O)N1CC[C@H](F)C1.O=C(O)C(F)(F)F | –
3 | 15 µM·h | > 40 µM | > 40 µM | 26 µM | 1.8 mL/min/kg | > 100 µM | 69% | > 100 µM | 7.8 µM | 1.1 h | 0.0062 µM | > 40 µM | 0.034 µM | 3.4 h | 20 µM·h | 1.5 mL/min/kg | 9.5 µM | CN(C)C(=O)[C@@H](c1ccc(-c2ccn3ncnc3c2)cc1)[C@H](N)C(=O)N1CCC(F)(F)C1.O=C(O)C(F)(F)F | IC50 [8]: 54 µM; IC50 [9]: > 100 µM; IC50 [13]: 16 µM; bioavailability [11]: 81%
4 | 2.2 µM·h | > 40 µM | > 40 µM | > 100 µM | 7.3 mL/min/kg | > 100 µM | 37% | > 100 µM | 2.4 µM | 2.1 h | 0.0027 µM | > 40 µM | 0.041 µM | 2 h | 6.9 µM·h | 6.1 mL/min/kg | 4 µM | CN(C)C(=O)[C@@H](c1ccc(-c2ccc3ncnn3c2)cc1)[C@H](N)C(=O)N1CC(F)C1.O=C(O)C(F)(F)F | bioavailability [11]: 100%
5 | 0.83 µM·h | > 40 µM | > 40 µM | 14 µM | 10 mL/min/kg | > 100 µM | 21% | > 100 µM | 0.6 µM | 1.7 h | 0.0053 µM | > 40 µM | 0.035 µM | – | – | – | – | CN(C)C(=O)[C@@H](c1ccc(-c2ccn3ncnc3c2)cc1)[C@H](N)C(=O)N1CC[C@H](F)C1.O=C(O)C(F)(F)F | –
6 | 2.4 µM·h | > 40 µM | > 40 µM | > 100 µM | 7 mL/min/kg | > 100 µM | – | > 100 µM | 2.3 µM | 2 h | – | > 40 µM | – | 2.4 h | 12 µM·h | 3.1 mL/min/kg | 6.6 µM | CN(C)C(=O)[C@@H](c1ccc(-c2ccc3ncnn3c2)cc1)[C@H](N)C(=O)N1CC[C@H](F)C1.O=C(O)C(F)(F)F | –
7 | 2.9 µM·h | > 40 µM | > 40 µM | > 100 µM | 7.7 mL/min/kg | > 100 µM | 46% | 14 µM | 2.1 µM | 1.6 h | 0.0052 µM | > 40 µM | 0.063 µM | 1.1 h | 6.8 µM·h | 5.9 mL/min/kg | 5.9 µM | CN(C)C(=O)[C@@H](c1ccc(-c2ccc3ncnn3c2)cc1)[C@H](N)C(=O)N1CCCC1.O=C(O)C(F)(F)F | bioavailability [11]: 98%

Continued, molecule first:

Row | Structure (SMILES) | AUC (Rattus norvegicus) | IC50 (Prolyl endopeptidase FAP) | IC50 (Xaa-Pro dipeptidase) | IC50 (Dipeptidyl peptidase 2) | clearance [1] | IC50 (Dipeptidyl peptidase 8) | bioavailability [2] | IC50 (Dipeptidyl peptidase 9) | Cmax [3] | half-life [4] | IC50 (Dipeptidyl peptidase 4 [5]) | IC50 (Xaa-Pro aminopeptidase 1) | IC50 (Dipeptidyl peptidase 4 [6]) | half-life [7] | AUC (Canis familiaris) | clearance [10] | Cmax [12] | other results
8 | CN(C)C(=O)[C@@H](c1ccc(-c2ccc3nncn3c2)cc1)[C@H](N)C(=O)N1CC[C@H](F)C1.O=C(O)C(F)(F)F | 0.009 µM·h | > 40 µM | > 40 µM | > 100 µM | 34 mL/min/kg | > 100 µM | 0.76% | > 100 µM | 0.008 µM | 1.1 h | 0.0041 µM | > 40 µM | 0.016 µM | – | – | – | – | –
9 | Cc1c(-c2ccc([C@H](C(=O)N(C)C)[C@H](N)C(=O)N3CC[C@H](F)C3)cc2)ccc2ncnn12 | – | > 40 µM | > 40 µM | > 100 µM | – | > 100 µM | – | > 100 µM | – | – | 0.0086 µM | > 40 µM | 0.061 µM | – | – | – | – | –
10 | CN(C)C(=O)[C@@H](c1ccc(-c2ccc(=O)n(C)c2)cc1)[C@H](N)C(=O)N1CC[C@H](F)C1.O=C(O)C(F)(F)F | 0.048 µM·h | > 40 µM | > 40 µM | > 100 µM | 15 mL/min/kg | > 100 µM | 2% | > 100 µM | 0.021 µM | 1.2 h | 0.008 µM | > 40 µM | 0.079 µM | – | – | – | – | –
11 | Cc1nc2ccc(-c3ccc([C@H](C(=O)N(C)C)[C@H](N)C(=O)N4CC[C@H](F)C4)cc3)cn2n1 | – | > 40 µM | > 40 µM | > 100 µM | – | > 100 µM | – | > 100 µM | – | – | 0.022 µM | > 40 µM | 0.223 µM | – | – | – | – | –
12 | Cc1cc(-c2ccc([C@H](C(=O)N(C)C)[C@H](N)C(=O)N3CC[C@H](F)C3)cc2)cn2ncnc12 | – | > 40 µM | > 40 µM | > 100 µM | – | > 100 µM | – | > 100 µM | – | – | 0.15 µM | > 40 µM | 0.64 µM | – | – | – | – | –
13 | CN(C)C(=O)[C@@H](c1ccc(-c2ccc3nccn3c2)cc1)[C@H](N)C(=O)N1CC[C@H](F)C1 | – | > 40 µM | > 40 µM | > 100 µM | – | > 100 µM | – | > 100 µM | – | – | 0.013 µM | > 40 µM | 0.133 µM | – | – | – | – | –
14 | CN(C)C(=O)[C@@H](c1ccc(-c2ccc3nccn3n2)cc1)[C@H](N)C(=O)N1CC[C@H](F)C1 | – | > 40 µM | > 40 µM | > 100 µM | – | > 100 µM | – | > 100 µM | – | – | 0.013 µM | > 40 µM | 0.177 µM | – | – | – | – | –
